ChEMBL document CHEMBL3600318, “Chemical synthesis of tetracyclic terpenes and evaluation of antagonistic activity on endothelin-A receptors and voltage-gated calcium channels” (Bioorg Med Chem, 2015)
The source made the active and inactive calls. The rule behind the calls is not given here.

Legend:
[1] = (§1) Antagonist activity at endothelin A receptor in Mongolian gerbil spiral modiolar artery assessed as inhibition of ET-1-induced vasoconstriction at 0.1 to 1 uM […] followed by compound washout and again ET-1 addition by video microscopic analysis; type: tissue-based, Meriones unguiculatus
Meriones unguiculatus = species: Meriones unguiculatus; assay: as §1; type: tissue-based
Endothelin-1 receptor [2] = biological target: T1, Endothelin-1 receptor (Rattus norvegicus, UniProt P26684); assay: Antagonist activity at endothelin A receptor in rat A7r5 cells assessed as inhibition of ET-1-induced increase in cytosolic free Ca2+ level treated 1 min prior to ET-1 addition by fura-2 dye-based spectrofluorometric analysis; type: functional, cell-based
T1 sequence (P26684 whole entry): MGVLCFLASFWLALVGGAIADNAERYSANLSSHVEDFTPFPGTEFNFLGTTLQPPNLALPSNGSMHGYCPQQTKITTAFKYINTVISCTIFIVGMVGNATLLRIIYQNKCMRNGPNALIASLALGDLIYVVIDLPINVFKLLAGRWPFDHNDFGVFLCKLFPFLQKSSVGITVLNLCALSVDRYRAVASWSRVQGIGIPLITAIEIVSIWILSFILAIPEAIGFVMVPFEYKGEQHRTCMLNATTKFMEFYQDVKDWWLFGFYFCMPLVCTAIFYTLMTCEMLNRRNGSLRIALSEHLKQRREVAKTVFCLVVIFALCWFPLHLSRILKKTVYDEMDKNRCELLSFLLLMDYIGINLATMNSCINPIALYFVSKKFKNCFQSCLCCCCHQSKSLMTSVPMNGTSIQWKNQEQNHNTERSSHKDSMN

Endothelin-1 receptor [3] = biological target: T1, Endothelin-1 receptor; assay: Antagonist activity at endothelin A receptor in Wistar rat thoracic aorta strips assessed as inhibition of ET1-induced vasoconstriction preincubated for 5 mins followed by ET1 addition
[4] = biological target: Voltage-dependent T-type calcium channel subunit alpha-1H (Mus musculus) (UniProt O88427); assay: Inhibition of Cav3.2 T-type channel in C57/BC6 mouse DRG neurons assessed as inhibition of low-voltage activated Ca2+ currents by patch clamp method
Procedure, shortened: (§2)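 Whole-cell voltage clamp at about 21 °C on large acutely dissociated DRG neurons from 1-2-month C57/BC6 mice, used within 2 days. Holding potential -90 mV, 100-ms steps in 10 mV increments every 2 s, giving low- and high-voltage-activated Ca2+ currents. Bath-applied compound 0.1–3 µM, vehicle 0.1% DMSO. IC50 from a logistic fit, mean ± SEM, n = 4 per point.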

Mus musculus [5] = species: Mus musculus; assay: Inhibition of L-type Ca2+ channel in C57/BC6 mouse DRG neurons assessed as inhibition of high-voltage activated Ca2+ currents by patch clamp method; procedure, shortened: as §2
Mus musculus [6] = species: Mus musculus; assay: Inhibition of voltage-gated sodium channel in C57/BC6 mouse DRG neurons assessed as inhibition of voltage activated Na+ currents at 0.1 to 0.3 uM by patch clamp method
Procedure, shortened: (§3)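 Whole-cell voltage clamp at about 21 °C on acutely dissociated mouse DRG neurons. TTX-sensitive inward Na+ currents elicited by steps to 0 mV for 20 ms, outward K+ currents by steps to 70 mV for 300 ms, at 0.1 Hz; stable 30 min under control. Compound bath-applied, time course followed; vehicle 0.1% DMSO.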

Mus musculus [7] = species: Mus musculus; assay: Inhibition of voltage-gated potassium channel in C57/BC6 mouse DRG neurons assessed as inhibition of voltage activated […] currents at 0.1 to 0.3 uM by patch clamp method; procedure, shortened: as §3
Mus musculus [8] = species: Mus musculus; assay: Inhibition of voltage-gated sodium channel in C57/BC6 mouse DRG neurons assessed as inhibition of voltage activated Na+ currents at 3 uM by patch clamp method; procedure, shortened: as §3
Mus musculus [9] = species: Mus musculus; assay: Inhibition of voltage-gated potassium channel in C57/BC6 mouse DRG neurons assessed as inhibition of voltage activated […] currents at 3 uM by patch clamp method; procedure, shortened: as §3

Chain of Voltage-dependent T-type calcium channel subunit alpha-1H (Mus musculus) (O88427 whole entry): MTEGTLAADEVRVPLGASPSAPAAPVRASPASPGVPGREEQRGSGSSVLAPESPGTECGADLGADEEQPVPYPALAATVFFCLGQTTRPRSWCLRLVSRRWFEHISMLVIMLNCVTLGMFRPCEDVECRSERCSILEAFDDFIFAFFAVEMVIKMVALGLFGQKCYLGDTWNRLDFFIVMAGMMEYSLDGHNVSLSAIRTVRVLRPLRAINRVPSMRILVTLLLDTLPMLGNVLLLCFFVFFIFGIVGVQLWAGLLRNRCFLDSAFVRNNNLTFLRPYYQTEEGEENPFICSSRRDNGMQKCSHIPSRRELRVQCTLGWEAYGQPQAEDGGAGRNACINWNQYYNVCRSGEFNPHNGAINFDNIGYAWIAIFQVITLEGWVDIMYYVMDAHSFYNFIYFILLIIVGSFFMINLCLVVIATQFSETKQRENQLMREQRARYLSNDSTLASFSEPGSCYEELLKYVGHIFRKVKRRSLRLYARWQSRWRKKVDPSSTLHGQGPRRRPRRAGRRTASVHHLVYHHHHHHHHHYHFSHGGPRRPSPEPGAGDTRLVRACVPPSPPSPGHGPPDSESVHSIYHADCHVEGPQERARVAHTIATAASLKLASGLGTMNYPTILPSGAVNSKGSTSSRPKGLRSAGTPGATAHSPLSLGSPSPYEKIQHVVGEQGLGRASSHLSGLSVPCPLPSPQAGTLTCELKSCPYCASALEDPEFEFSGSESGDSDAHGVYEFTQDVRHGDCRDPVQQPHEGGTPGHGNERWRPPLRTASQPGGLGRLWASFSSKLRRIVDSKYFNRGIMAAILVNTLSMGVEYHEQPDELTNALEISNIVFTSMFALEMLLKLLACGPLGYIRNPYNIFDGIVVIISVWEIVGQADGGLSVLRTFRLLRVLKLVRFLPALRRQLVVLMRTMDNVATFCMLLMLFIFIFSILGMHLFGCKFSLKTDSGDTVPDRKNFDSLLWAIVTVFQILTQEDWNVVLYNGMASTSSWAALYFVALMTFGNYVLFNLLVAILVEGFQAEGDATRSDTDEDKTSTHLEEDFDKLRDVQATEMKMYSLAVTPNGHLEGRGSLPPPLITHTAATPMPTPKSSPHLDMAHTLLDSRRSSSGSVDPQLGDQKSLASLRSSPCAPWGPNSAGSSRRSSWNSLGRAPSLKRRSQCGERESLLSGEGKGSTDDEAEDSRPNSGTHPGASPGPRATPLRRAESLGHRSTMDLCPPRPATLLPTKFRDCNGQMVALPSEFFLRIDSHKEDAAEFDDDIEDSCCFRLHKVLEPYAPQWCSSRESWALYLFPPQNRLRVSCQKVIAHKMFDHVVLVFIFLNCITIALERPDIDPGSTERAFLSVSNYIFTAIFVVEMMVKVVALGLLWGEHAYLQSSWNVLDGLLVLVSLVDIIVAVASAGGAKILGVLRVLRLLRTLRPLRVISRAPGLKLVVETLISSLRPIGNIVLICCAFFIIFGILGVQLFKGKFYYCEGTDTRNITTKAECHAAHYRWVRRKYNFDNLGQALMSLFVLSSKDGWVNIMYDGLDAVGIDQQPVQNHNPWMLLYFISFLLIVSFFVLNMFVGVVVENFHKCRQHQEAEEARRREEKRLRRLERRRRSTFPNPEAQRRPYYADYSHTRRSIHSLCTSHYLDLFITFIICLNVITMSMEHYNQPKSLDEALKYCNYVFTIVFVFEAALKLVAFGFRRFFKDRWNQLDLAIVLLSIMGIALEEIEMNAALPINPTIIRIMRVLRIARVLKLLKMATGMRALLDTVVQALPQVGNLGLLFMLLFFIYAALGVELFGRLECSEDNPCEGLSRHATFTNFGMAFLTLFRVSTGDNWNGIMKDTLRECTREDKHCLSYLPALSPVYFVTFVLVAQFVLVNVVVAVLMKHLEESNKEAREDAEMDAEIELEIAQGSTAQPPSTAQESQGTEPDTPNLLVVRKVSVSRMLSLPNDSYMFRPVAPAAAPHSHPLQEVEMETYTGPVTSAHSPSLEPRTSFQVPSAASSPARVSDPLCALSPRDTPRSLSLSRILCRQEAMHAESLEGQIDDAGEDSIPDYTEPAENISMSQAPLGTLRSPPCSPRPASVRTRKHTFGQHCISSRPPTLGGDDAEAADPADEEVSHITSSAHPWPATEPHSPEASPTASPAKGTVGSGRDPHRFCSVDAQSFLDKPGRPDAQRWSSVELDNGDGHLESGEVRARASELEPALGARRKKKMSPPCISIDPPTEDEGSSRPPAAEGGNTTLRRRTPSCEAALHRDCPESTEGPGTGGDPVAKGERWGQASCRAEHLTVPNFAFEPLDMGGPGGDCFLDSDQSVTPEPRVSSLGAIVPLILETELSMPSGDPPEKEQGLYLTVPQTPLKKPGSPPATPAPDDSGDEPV

| SMILES | pA2 [1] | A2 (Meriones unguiculatus) | other results |
| --- | --- | --- | --- |
| CC1(C)C(=O)CC[C@]2(C)[C@H]3CCc4ccc(O)cc4[C@]3(C)CC[C@@H]12 | 6.7 |  |  |
| CC1(C)C(=O)CC[C@]2(C)[C@H]3CC[C@@H]4CCC(=O)C[C@@]4(C#N)[C@]3(C)CC[C@@H]12 | 6.9 | 134 nM |  |
| CC1(C)C(=O)CC[C@]2(C)[C@H]3CCc4ccc(OCCO)cc4[C@]3(C)CC[C@@H]12 | 6.5 |  |  |
| CC1(C)[C@@H]2CC[C@]3(C)[C@H](CC[C@@H]4CC=C(O[Si](C)(C)C(C)(C)C)C[C@]43C=N)[C@@]2(C)CCC12OCCO2 (single isomer, unassigned; (-)) | 7 | 93 nM | inhibition [4]: Dose-dependent effect; inhibition (Mus musculus [5]): Dose-dependent effect; inhibition (Mus musculus [6]): inactive; inhibition (Mus musculus [7]): inactive; inhibition (Mus musculus [8]): Active; inhibition (Mus musculus [9]): Active |
| CC1(C)C(=O)CC[C@]2(C)[C@H]3CC[C@@H]4CCC(=O)C=C4[C@]3(C)CC[C@@H]12 | 6.7 |  |  |

Further lines, with some results ahead:

| pA2 [1] | A2 (Meriones unguiculatus) | SMILES | other results |
| --- | --- | --- | --- |
| 7.1 | 85 nM | CC1(C)CC[C@]2(C(=O)O)CC[C@]3(COC(=O)/C=C/c4ccc(O)c(O)c4)C(=CC[C@@H]4[C@@]5(C)CCC(=O)C(C)(C)[C@@H]5CC[C@]43C)[C@@H]2C1 | IC50 (Endothelin-1 receptor [2]): 11 nM; Ki (Endothelin-1 receptor [3]): 66 nM |
| 6.5 |  | CC1(C)[C@@H]2CC[C@]3(C)[C@H](CC[C@@H]4CC[C@@]5(O)C[C@]43C=N5)[C@@]2(C)CCC12OCCO2 |  |
